Data taken from ChEMBL document CHEMBL1158040, “Biological activities and 3D QSAR studies of a series of Delisea pulchra (cf. fimbriata) derived natural products” (J Nat Prod, 2006).
≈ marks a conversion by molar mass, not a printed value. Calls of active or inactive are those of the source. The calls are words filed in the database; no cut-off is given here.

Columns and labels:
Penicillium oxalicum [1] = experiment: Antimicrobial activity against Penicillium oxalicum at 5 ug; assay type: functional; conditions: for zone of inhibition at 5 µg/disc: read-out: IZ
How it was run: (§1)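 Direct bioautography: each compound is spotted onto TLC plates and the solvent evaporated. The test organism is then grown directly on the plate. Growth inhibition is scored at the spot as active (+) or very active (++). Where a number is given, it is the radius in mm of the inhibition zone around the spot.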

Penicillium oxalicum [2] = experiment: Antimicrobial activity against Penicillium oxalicum at 10 ug; assay type: functional; conditions: for zone of inhibition at 10 µg/disc: read-out: IZ; how it was run: as §1
Penicillium oxalicum [3] = experiment: Antimicrobial activity against Penicillium oxalicum at 0.1 ug; assay type: functional; conditions: for zone of inhibition at 0.1 µg/disc: read-out: IZ; how it was run: as §1
Bacillus subtilis [4] = experiment: Antimicrobial activity against Bacillus subtilis at 5 ug; assay type: functional, organism-based; how it was run: as §1
Escherichia coli [5] = experiment: Antimicrobial activity against Escherichia coli at 0.1 ug; assay type: functional, organism-based; how it was run: as §1
Penicillium oxalicum [6] = experiment: Antimicrobial activity against Penicillium oxalicum at 0.01 ug; assay type: functional; how it was run: as §1
Bacillus subtilis [7] = experiment: Antimicrobial activity against Bacillus subtilis at 10 ug; assay type: functional, organism-based; how it was run: as §1
Escherichia coli [8] = experiment: Antimicrobial activity against Escherichia coli at 10 ug; assay type: functional, organism-based; how it was run: as §1
Bacillus subtilis [9] = experiment: Antimicrobial activity against Bacillus subtilis at 1 ug; assay type: functional, organism-based; how it was run: as §1
Micrococcus luteus [10] = experiment: Antimicrobial activity against Micrococcus luteus at 5 ug; assay type: functional, organism-based; how it was run: as §1
Micrococcus luteus [11] = experiment: Antimicrobial activity against Micrococcus luteus at 10 ug; assay type: functional, organism-based; how it was run: as §1
Micrococcus luteus [12] = experiment: Antimicrobial activity against Micrococcus luteus at 1 ug; assay type: functional, organism-based; how it was run: as §1
Micrococcus luteus [13] = experiment: Antimicrobial activity against Micrococcus luteus at 0.1 ug; assay type: functional, organism-based; how it was run: as §1
Escherichia coli [14] = experiment: Antimicrobial activity against Escherichia coli at 1 ug; assay type: functional, organism-based; how it was run: as §1
Escherichia coli [15] = experiment: Antimicrobial activity against Escherichia coli at 5 ug; assay type: functional, organism-based; how it was run: as §1
Bacillus subtilis [16] = experiment: Antimicrobial activity against Bacillus subtilis at 0.1 ug; assay type: functional, organism-based; how it was run: as §1
Penicillium oxalicum [17] = experiment: Antimicrobial activity against Penicillium oxalicum at 1 ug; assay type: functional; conditions: for zone of inhibition at 1 µg/disc: read-out: IZ; how it was run: as §1
[18] = Inhibition of TK assessed as residual activity at 200 ug/ml
How it was run: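 The enzyme was tyrosine kinase p56lck, with test compounds at 200 μg/mL. The read-out is the remaining enzyme activity.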

KB [19] = experiment: Cytotoxicity against vinblastine-sensitive human KB cells; assay type: functional; conditions: read-out: ED50 (the source's name)
LNCaP = experiment: Cytotoxicity against human LNCAP cells; assay type: functional; conditions: read-out: ED50 (the source's name)
Lu1 = experiment: Cytotoxicity against human Lu1 cells; assay type: functional; conditions: read-out: ED50 (the source's name)
KB [20] = experiment: Cytotoxicity against vinblastine-resistant human KB cells; assay type: functional; conditions: read-out: ED50 (the source's name)
How it was run: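 The vinblastine-resistant KB-V1 line was tested both with and without added vinblastine in the cultured tumour-cell cytotoxicity panel. Results are reported as ED50.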

KB [21] = experiment: Cytotoxicity against human KB cells; assay type: functional; conditions: read-out: ED50 (the source's name)
Plasmodium falciparum [22] = experiment: Antimalarial activity against chloroquine-sensitive Plasmodium falciparum D6 at 10 ug/ml; assay type: functional
[23] = target: Human immunodeficiency virus type 1 reverse transcriptase (Human immunodeficiency virus 1) (UniProt Q72547); experiment: Inhibition of HIV1 RT at 200 uM
How it was run: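 HIV-1 reverse transcriptase inhibition was measured in an ELISA-based system.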

ZR-75-1 = experiment: Cytotoxicity against human ZR-75-1 cells; assay type: functional; conditions: read-out: ED50 (the source's name)
Plasmodium falciparum [24] = experiment: Antimalarial activity against chloroquine-sensitive Plasmodium falciparum D6; assay type: functional, organism-based
How it was run: (§2)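 In vitro growth inhibition of Plasmodium falciparum clones D6 (chloroquine-sensitive) and W2 (chloroquine-resistant); IC50 reported in μg/mL.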

Plasmodium falciparum [25] = experiment: Antimalarial activity against chloroquine-resistant Plasmodium falciparum W2; assay type: functional, organism-based; how it was run: as §2
[26] = Selectivity index, ratio of IC50 for human KB cells to IC50 for Plasmodium falciparum D6; assay type: toxicity, cell-based; conditions: KB cells versus Plasmodium falciparum D6, read-out: Ratio IC50
How it was run: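 Plasmodium falciparum clones were assayed in vitro: D6 (chloroquine-sensitive) and W2 (chloroquine-resistant). IC50 is in μg/mL. The selectivity index is the ratio of the antimalarial to the cytotoxic activity.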

Compound | zone of inhibition at 5 µg/disc (Penicillium oxalicum [1]) | zone of inhibition at 10 µg/disc (Penicillium oxalicum [2]) | Activity (Bacillus subtilis [4]) | Activity (Escherichia coli [5]) | Activity (Bacillus subtilis [7]) | Activity (Escherichia coli [8]) | Activity (Bacillus subtilis [9]) | Activity (Micrococcus luteus [10]) | Activity (Micrococcus luteus [11]) | Activity (Micrococcus luteus [12]) | Activity (Micrococcus luteus [13]) | Activity (Escherichia coli [14]) | Activity (Escherichia coli [15]) | Activity (Bacillus subtilis [16]) | zone of inhibition at 1 µg/disc (Penicillium oxalicum [17]) | Activity [18] | Activity (Penicillium oxalicum [3]) | EC50 (KB [19]) | EC50 (LNCaP) | EC50 (KB [21]) | other results
CCC[C@@H](OC(C)=O)C1=C(Br)/C(=C\Br)OC1=O [ACETOXYFIMBROLIDE] | 22 mm | 18 mm | Active | inactive | Active | inactive | Active | Active | Active | Active | Active | inactive | inactive | inactive | 14 mm | – | – | – | – | – | zone of inhibition at 0.1 µg/disc (Penicillium oxalicum [3]): 6 mm; Activity (Penicillium oxalicum [6]): inactive
CCC[C@@H](O)C1=C(Br)/C(=C\Cl)OC1=O | – | – | – | – | – | – | – | – | – | – | – | – | – | – | – | 1.6% | – | – | – | – | –
CCC[C@@H](OC(C)=O)C1=C(Br)[C@](C)(OC)OC1=O | 12 mm | 16 mm | Active | inactive | Active | inactive | inactive | Active | Active | inactive | inactive | inactive | inactive | inactive | 8 mm | 86% | inactive | 5.6 µg/mL (≈ 17.4 µM) | 3.6 µg/mL (≈ 11.2 µM) | 3.9 µg/mL (≈ 12.1 µM) | EC50 (Lu1): > 20 µg/mL; EC50 (KB [20]): 4.7 µg/mL (≈ 14.6 µM); Activity (Plasmodium falciparum [22]): >50%; Activity [23]: inactive; EC50 (ZR-75-1): 4 µg/mL (≈ 12.5 µM)
CCCCC1=C(Br)C(OC)(C(Br)Br)OC1=O (stereo not drawn) | – | – | inactive | inactive | inactive | Active | inactive | Active | Active | Active | inactive | Active | Active | inactive | – | – | inactive | 10.5 µg/mL (≈ 24.9 µM) | 6.6 µg/mL (≈ 15.7 µM) | 7.6 µg/mL (≈ 18.1 µM) | Activity (Penicillium oxalicum [1]): inactive; Activity (Penicillium oxalicum [2]): inactive; EC50 (Lu1): > 20 µg/mL; EC50 (KB [20]): 8 µg/mL (≈ 19 µM); Activity (Plasmodium falciparum [22]): >50%; Activity [23]: inactive; EC50 (ZR-75-1): 6.7 µg/mL (≈ 15.9 µM); Activity (Penicillium oxalicum [17]): inactive
CCC[C@@H](O)C1=C(Br)[C@](CI)(OC)OC1=O | 6 mm | 6 mm | inactive | inactive | Active | Active | inactive | Active | Active | inactive | inactive | inactive | Active | inactive | 2 mm | 55.7% | inactive | > 20 µg/mL | 9.1 µg/mL (≈ 22.5 µM) | > 20 µg/mL | EC50 (Lu1): > 20 µg/mL; EC50 (KB [20]): > 20 µg/mL; Activity (Plasmodium falciparum [22]): >50%; Activity [23]: inactive; EC50 (ZR-75-1): 6.4 µg/mL (≈ 15.8 µM)
CCC[C@@H](O)C1=C(Br)/C(=C\Br)OC1=O [HYDROXYFIMBROLIDE] | 31 mm | 28 mm | Active | – | Active | Active | Active | Active | Active | Active | inactive | Active | Active | Active | 21 mm | – | – | 0.2 µg/mL (≈ 0.614 µM) | < 0.1 µg/mL | 0.5 µg/mL (≈ 1.53 µM) | zone of inhibition at 0.1 µg/disc (Penicillium oxalicum [3]): 6 mm; EC50 (Lu1): 0.6 µg/mL (≈ 1.84 µM); Activity (Penicillium oxalicum [6]): inactive; EC50 (KB [20]): 1.1 µg/mL (≈ 3.37 µM); Activity (Plasmodium falciparum [22]): >50%; Activity [23]: inactive; EC50 (ZR-75-1): 0.3 µg/mL (≈ 0.92 µM)
CCN(CC)CCCC(C)Nc1ccnc2cc(Cl)ccc12 (stereo not drawn) [CHLOROQUINE] | – | – | – | – | – | – | – | – | – | – | – | – | – | – | – | – | – | – | – | 17.4 µg/mL (≈ 54.4 µM) | –
CCC[C@@H](O)C1=C(Br)/C(=C\I)OC1=O | – | – | – | – | – | – | – | – | – | – | – | – | – | – | – | 5.8% | – | – | – | – | –
CCC[C@@H](O)C1=C(Br)[C@@](CI)(OC)OC1=O | 16 mm | 14 mm | Active | inactive | Active | Active | inactive | Active | Active | inactive | inactive | inactive | Active | inactive | 10 mm | 77.2% | inactive | – | – | – | –
CCC[C@@H](OC(C)=O)C1=C(Br)[C@@](OC)(C(Br)Br)OC1=O | 14 mm | 16 mm | Active | inactive | Active | inactive | inactive | Active | Active | inactive | inactive | inactive | inactive | inactive | 6 mm | 22.7% | inactive | 3.9 µg/mL (≈ 8.14 µM) | 3.6 µg/mL (≈ 7.52 µM) | 4.1 µg/mL (≈ 8.56 µM) | IC50 (Plasmodium falciparum [24]): 5 µg/mL (≈ 10.4 µM); EC50 (Lu1): > 20 µg/mL; EC50 (KB [20]): 6.2 µg/mL (≈ 12.9 µM); IC50 (Plasmodium falciparum [25]): > 10 µg/mL; Activity [23]: inactive; selectivity ratio [26]: 1; EC50 (ZR-75-1): 2.8 µg/mL (≈ 5.85 µM)
CCC[C@@H](OC(C)=O)C1=C(Br)[C@@](C)(OC)OC1=O | 6 mm | 8 mm | inactive | inactive | inactive | inactive | inactive | Active | Active | Active | inactive | inactive | inactive | inactive | 3 mm | – | inactive | 10.7 µg/mL (≈ 33.3 µM) | 1.7 µg/mL (≈ 5.29 µM) | 5.4 µg/mL (≈ 16.8 µM) | EC50 (Lu1): > 20 µg/mL; EC50 (KB [20]): 2.8 µg/mL (≈ 8.72 µM); Activity (Plasmodium falciparum [22]): >50%; Activity [23]: inactive; EC50 (ZR-75-1): 2.4 µg/mL (≈ 7.47 µM)
CCC[C@@H](OC(C)=O)C1=C(Br)[C@](OC)(C(Br)Br)OC1=O | 8 mm | 9 mm | inactive | inactive | inactive | inactive | inactive | inactive | inactive | inactive | inactive | inactive | inactive | inactive | 4 mm | 87.5% | inactive | 5.3 µg/mL (≈ 11.1 µM) | 4.5 µg/mL (≈ 9.4 µM) | 6.1 µg/mL (≈ 12.7 µM) | IC50 (Plasmodium falciparum [24]): 3.8 µg/mL (≈ 7.93 µM); EC50 (Lu1): > 20 µg/mL; EC50 (KB [20]): 6.1 µg/mL (≈ 12.7 µM); IC50 (Plasmodium falciparum [25]): > 10 µg/mL; Activity [23]: inactive; selectivity ratio [26]: 2; EC50 (ZR-75-1): 3.8 µg/mL (≈ 7.93 µM)
